Measured values from different studies.
Protocols differ between the studies behind these lines.
Target: Serine/threonine-protein kinase Nek1 (NEK1, Homo sapiens, UniProt Q96PY6)
Residues used in one study (Q96PY6 1-1258): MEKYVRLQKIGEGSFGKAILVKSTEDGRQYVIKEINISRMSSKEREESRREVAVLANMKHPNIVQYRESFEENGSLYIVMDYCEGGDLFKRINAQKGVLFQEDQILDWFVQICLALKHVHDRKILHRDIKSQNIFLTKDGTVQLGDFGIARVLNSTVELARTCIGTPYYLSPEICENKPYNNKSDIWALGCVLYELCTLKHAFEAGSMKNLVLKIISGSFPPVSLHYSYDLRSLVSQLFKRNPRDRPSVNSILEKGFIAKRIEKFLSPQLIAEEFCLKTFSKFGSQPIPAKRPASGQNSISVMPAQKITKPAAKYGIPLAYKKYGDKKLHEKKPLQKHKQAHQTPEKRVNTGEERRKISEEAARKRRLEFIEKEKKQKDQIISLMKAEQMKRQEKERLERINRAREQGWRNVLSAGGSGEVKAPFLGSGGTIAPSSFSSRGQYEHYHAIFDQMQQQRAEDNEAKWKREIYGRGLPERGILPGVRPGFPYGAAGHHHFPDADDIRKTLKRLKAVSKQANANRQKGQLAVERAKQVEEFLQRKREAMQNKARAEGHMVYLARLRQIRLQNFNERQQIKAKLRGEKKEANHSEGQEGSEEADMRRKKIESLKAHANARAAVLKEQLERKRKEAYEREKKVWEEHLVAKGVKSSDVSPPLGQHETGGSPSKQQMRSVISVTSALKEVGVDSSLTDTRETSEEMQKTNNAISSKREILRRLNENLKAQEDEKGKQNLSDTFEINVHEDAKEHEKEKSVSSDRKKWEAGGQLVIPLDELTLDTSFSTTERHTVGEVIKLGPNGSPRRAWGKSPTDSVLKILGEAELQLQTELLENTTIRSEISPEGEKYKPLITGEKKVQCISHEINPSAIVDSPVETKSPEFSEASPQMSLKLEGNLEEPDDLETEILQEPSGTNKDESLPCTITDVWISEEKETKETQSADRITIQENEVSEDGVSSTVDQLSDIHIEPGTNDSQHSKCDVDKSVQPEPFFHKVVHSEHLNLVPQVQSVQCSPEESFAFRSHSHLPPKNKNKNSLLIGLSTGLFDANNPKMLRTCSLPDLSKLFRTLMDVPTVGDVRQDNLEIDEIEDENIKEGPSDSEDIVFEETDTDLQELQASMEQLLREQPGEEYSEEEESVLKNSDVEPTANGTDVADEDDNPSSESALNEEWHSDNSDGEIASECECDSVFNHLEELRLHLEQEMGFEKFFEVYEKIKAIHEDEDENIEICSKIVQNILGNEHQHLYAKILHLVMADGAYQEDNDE

SMILES	assay	conditions	remaining binding [%]
O=C(NCCCN1CCOCC1)c1ccc(Nc2nccc(-c3cc4ccccc4s3)n2)cc1	binding, competition with immobilised ligand	1 µM	72
CNC(=O)Nc1ccc2c(c1)CC[C@@]21OC(=O)N(CC(=O)N(Cc2ccc(F)cc2)[C@@H](C)C(F)(F)F)C1=O	cell-free assay, competition with immobilised ligand	1 µM	100
C[C@@H]1CCN(c2nccc(-c3cnn4ncccc34)n2)C1	binding	1 µM	100
Nc1cnc(N2CCc3cc(S(=O)(=O)Nc4c(F)cc(Cl)cc4F)cc(N4CCCC4=O)c32)nc1	binding, competition with immobilised ligand	1 µM	46
N[C@@H]1CCN(c2nccc(-c3cnn4ncccc34)n2)C1	binding	1 µM	100
CN(c1ccnc(CNc2nc(Nc3ccc4c(c3)CC(=O)N4)ncc2C(F)(F)F)n1)S(C)(=O)=O	cell-free assay, competition with immobilised ligand	1 µM	51
Nc1ncc2c(n1)-c1c([nH]c3ccc(C#CC4CC4)cc13)CCCC2	binding, competition with immobilised ligand	1 µM	100
O=C(c1ccc(Nc2ncc(Cl)c(-c3ccc(Cl)s3)n2)cc1)N1CCC(N2CCCC2)CC1	binding, competition with immobilised ligand	1 µM	23
O=C(N[C@H]1CCCCC/C=C\C2C[C@@]2(C(=O)O)NC(=O)[C@@H]2C[C@@H](Oc3ccncc3)CN2C1=O)OC1CCCC1 (stereo partly shown)	binding, competition with immobilised ligand	1 µM	100
COc1ncc2cc3ccccc3nc2c1C#N	cell-free assay, competition with immobilised ligand	5 µM	100
COc1ccnn2ncc(-c3ccnc(N(C)C)n3)c12	binding	1 µM	100
CCN1CCN(Cc2ccc(C(=O)Nc3ccc(C)c(Oc4ccc5c(c4)CC(=O)N5)c3)cc2C(F)(F)F)CC1	binding, competition with immobilised ligand	1 µM	100
O=C(NCC1CCOCC1)c1n[nH]cc1NC(=O)c1c(F)cccc1F	binding, competition with immobilised ligand	1 µM	100
C=CC(=O)N1CCC(C(=O)NCC(=O)N2CCN(c3nc(-c4cnc(N)nc4C(F)F)nc(N4CCOCC4)n3)CC2)CC1	binding, competition with immobilised ligand	1 µM	96
Cn1nc(C(=O)NCc2ccc(C(=O)O)cc2)cc1-c1ccc2[nH]ccc2c1	cell-free assay, competition with immobilised ligand	0.1 µM	100
CN(C)c1nccc(-c2cnn3ncccc23)n1	binding	1 µM	88
O=C(NCc1ncc(C(F)(F)F)cc1Cl)c1ccc2c(c1)C1(CCS(=O)(=O)CC1)[C@H](C1CC1)N2S(=O)(=O)c1ccc(F)cc1	cell-free assay, competition with immobilised ligand	1 µM	100
Cc1cnn2ncc(-c3ccnc(N(C)C)n3)c2c1	binding	1 µM	100
O=C(c1ccc(Nc2nccc(-c3cc4ccccc4s3)n2)cc1)N1CCC(N2CCCC2)CC1	binding, competition with immobilised ligand	1 µM	31
CN(C)c1ncc(F)c(-c2cnn3ncccc23)n1	binding	1 µM	100
CCC(=O)N[C@H]1CC[C@@H](C(=O)N(C)c2ccc(-c3nc4ccccc4o3)cc2)C1	cell-free assay, competition with immobilised ligand	1 µM	100
COc1cnc(Nc2cccc(S(N)(=O)=O)c2)nc1N1CCN(c2ccccc2)C(=O)C1	binding, competition with immobilised ligand	1 µM	100
